Activity calls are given as the source filed them. The rule behind the calls is not given here.
Experiments:
[1] = (§1) Agonist activity at muscarinic M1 receptor in New Zealand White rabbit vas deferens assessed as inhibition of electrically-stimulated muscle contraction; format: functional, Oryctolagus cuniculus
Method in brief: (§2)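 Prostatic portion of male-free-listed New Zealand white rabbit (3.0-3.5 kg, fasted 24 h) vas deferens in modified Krebs, 31 °C, 95% O2-5% CO2; 45 min stabilisation, field stimulation 2 Hz, 5 ms, 5 V; isometric recording. Cumulative concentration-response curves; pD2 by linear regression; intrinsic activity as fraction of McN-A-343 maximum; means ± SEM of four to six experiments.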

[2] = Agonist activity at muscarinic M2 receptor in guinea pig atrium assessed as inhibition of electrically-stimulated muscle contraction; format: functional, Cavia porcellus, Cardiac atrium
[3] = target: Muscarinic acetylcholine receptor M3 (Cavia porcellus) (UniProt Q8VH26); experiment: Agonist activity at muscarinic M3 receptor in guinea pig ileum assessed as inhibition of electrically-stimulated muscle contraction; format: functional, tissue-based
Sequence of Muscarinic acetylcholine receptor M3 (Cavia porcellus) (Q8VH26 1-587): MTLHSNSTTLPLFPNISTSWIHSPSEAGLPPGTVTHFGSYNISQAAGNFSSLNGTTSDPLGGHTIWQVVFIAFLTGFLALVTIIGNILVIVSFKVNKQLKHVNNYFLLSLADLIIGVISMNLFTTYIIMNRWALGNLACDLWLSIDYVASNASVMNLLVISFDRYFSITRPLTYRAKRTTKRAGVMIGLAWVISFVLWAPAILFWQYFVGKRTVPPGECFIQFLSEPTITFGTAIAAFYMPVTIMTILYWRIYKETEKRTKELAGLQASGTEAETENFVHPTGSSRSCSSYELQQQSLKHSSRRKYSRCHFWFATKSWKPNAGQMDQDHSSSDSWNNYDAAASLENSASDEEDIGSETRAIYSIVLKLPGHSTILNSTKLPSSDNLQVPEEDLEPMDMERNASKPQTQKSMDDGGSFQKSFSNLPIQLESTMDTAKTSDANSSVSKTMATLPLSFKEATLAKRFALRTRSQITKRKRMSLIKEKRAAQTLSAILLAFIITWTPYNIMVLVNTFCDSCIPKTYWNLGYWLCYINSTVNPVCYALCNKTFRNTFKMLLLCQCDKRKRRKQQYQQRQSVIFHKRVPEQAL
Method in brief: (§3)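 Male guinea pig (250-350 g, fasted 24 h) ileal segments 2-3 cm, 1.0 g tension, 37 °C, Krebs-Henseleit with carbogen; 45 min equilibration, isometric contractions. Cumulative agonist concentration-response curves; pD2 by linear regression; intrinsic activity relative to bethanechol maximum; means ± SEM of four to six experiments.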

[4] = Agonist activity at muscarinic M4 receptor in guinea pig lung assessed as inhibition of electrically-stimulated muscle contraction; format: functional, Cavia porcellus
[5] = target: T1, Muscarinic acetylcholine receptor M1 (Homo sapiens, UniProt P11229); experiment: Displacement of [3H]NMS from human muscarinic M1 receptor expressed in CHO cells by microplate scintillation counting; format: cell-based
T1 sequence (P11229 whole entry): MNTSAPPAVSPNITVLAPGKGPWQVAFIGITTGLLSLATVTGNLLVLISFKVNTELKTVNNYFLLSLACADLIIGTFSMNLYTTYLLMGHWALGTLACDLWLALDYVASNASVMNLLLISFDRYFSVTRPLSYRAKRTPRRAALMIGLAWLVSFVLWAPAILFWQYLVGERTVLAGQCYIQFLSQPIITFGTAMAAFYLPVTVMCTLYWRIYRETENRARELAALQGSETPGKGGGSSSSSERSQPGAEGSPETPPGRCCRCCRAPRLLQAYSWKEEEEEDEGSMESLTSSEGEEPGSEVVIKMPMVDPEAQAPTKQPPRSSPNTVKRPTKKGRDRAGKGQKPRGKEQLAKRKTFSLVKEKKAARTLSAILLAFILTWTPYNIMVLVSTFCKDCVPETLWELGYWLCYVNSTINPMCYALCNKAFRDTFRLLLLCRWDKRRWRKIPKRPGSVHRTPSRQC

[6] = target: T2, Muscarinic acetylcholine receptor M2 (Homo sapiens, UniProt P08172); experiment: Displacement of [3H]NMS from human muscarinic M2 receptor expressed in CHO cells by microplate scintillation counting; format: cell-based
T2 sequence (P08172 whole entry): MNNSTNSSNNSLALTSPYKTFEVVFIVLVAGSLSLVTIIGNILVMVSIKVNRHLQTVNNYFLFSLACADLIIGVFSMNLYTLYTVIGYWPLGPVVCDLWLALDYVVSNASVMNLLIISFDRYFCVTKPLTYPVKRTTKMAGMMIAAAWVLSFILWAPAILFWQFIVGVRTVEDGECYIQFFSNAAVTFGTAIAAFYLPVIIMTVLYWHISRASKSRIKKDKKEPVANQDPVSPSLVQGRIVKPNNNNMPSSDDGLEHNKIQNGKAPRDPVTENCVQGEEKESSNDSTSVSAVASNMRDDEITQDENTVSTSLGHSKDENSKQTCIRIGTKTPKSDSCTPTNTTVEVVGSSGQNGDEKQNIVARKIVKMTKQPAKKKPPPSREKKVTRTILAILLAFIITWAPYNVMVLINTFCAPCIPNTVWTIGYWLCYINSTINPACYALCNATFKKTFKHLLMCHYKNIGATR

[7] = target: Muscarinic acetylcholine receptor M3 (Homo sapiens, UniProt P20309); experiment: Displacement of [3H]NMS from human muscarinic M3 receptor expressed in CHO cells by microplate scintillation counting; format: cell-based
Sequence of Muscarinic acetylcholine receptor M3 (P20309 whole entry): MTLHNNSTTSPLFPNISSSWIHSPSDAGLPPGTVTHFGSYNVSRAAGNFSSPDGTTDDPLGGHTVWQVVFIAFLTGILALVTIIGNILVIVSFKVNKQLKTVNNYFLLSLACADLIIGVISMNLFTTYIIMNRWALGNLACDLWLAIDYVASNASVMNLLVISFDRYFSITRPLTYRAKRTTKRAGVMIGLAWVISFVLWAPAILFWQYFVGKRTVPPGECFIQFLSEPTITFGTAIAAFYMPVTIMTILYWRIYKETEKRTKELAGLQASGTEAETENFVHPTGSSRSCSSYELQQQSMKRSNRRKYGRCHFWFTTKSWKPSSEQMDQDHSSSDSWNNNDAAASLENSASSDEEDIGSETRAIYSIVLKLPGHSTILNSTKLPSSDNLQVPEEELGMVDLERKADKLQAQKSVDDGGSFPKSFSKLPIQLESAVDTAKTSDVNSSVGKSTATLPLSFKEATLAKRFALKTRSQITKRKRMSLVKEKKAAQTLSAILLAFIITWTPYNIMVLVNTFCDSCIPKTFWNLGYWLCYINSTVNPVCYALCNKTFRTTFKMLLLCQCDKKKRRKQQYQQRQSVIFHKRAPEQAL

[8] = target: T3, Muscarinic acetylcholine receptor M4 (Homo sapiens, UniProt P08173); experiment: Displacement of [3H]NMS from human muscarinic M4 receptor expressed in CHO cells by microplate scintillation counting; format: cell-based
T3 sequence (P08173 whole entry): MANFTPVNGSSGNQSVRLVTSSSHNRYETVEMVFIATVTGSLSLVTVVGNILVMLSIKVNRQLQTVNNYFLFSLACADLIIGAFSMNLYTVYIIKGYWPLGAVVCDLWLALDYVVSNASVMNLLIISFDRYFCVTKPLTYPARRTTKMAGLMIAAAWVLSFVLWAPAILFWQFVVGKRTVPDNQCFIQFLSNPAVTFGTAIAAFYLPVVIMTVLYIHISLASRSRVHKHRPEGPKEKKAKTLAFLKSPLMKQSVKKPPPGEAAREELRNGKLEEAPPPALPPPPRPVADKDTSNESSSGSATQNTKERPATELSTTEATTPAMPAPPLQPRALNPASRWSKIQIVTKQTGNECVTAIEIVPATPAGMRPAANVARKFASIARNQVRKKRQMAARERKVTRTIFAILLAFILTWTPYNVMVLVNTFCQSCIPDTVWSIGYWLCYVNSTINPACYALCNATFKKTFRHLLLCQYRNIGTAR

[9] = target: T4, Muscarinic acetylcholine receptor M5 (Homo sapiens, UniProt P08912); experiment: Displacement of [3H]NMS from human muscarinic M5 receptor expressed in CHO cells by microplate scintillation counting; format: cell-based
T4 sequence (P08912 whole entry): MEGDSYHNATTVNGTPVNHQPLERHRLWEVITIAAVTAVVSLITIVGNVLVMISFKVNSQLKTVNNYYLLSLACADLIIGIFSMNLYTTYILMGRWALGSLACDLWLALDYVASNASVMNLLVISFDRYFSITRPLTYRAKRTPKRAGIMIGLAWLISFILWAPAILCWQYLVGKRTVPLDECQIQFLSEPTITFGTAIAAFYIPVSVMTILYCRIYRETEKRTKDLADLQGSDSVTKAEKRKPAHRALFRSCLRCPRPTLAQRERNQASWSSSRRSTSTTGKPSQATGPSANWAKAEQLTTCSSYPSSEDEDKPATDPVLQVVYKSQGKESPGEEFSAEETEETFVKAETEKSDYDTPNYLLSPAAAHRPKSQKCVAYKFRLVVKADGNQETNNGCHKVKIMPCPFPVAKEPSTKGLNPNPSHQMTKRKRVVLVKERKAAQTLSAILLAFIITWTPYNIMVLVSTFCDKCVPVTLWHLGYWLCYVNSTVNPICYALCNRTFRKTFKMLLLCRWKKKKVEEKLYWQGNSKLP

Oryctolagus cuniculus [10] = species on record: Oryctolagus cuniculus; experiment: as §1; format: functional; method in brief: as §2
[11] = target: Muscarinic acetylcholine receptor M3 (Cavia porcellus) (UniProt Q8VH26); experiment: Intrinsic activity at muscarinic M3 receptor in guinea pig ileum assessed as inhibition of electrically-stimulated muscle contraction relative to bathanecol; format: tissue-based; method in brief: as §3
Cavia porcellus [12] = species on record: Cavia porcellus; experiment: Intrinsic activity at muscarinic M2 receptor in guinea pig atrium assessed as inhibition of electrically-stimulated muscle contraction relative to bathanecol; format: tissue-based; conditions: Cardiac atrium
Cavia porcellus [13] = species on record: Cavia porcellus; experiment: Antagonist activity at muscarinic M4 receptor in guinea pig lung assessed as effect on muscle contraction up to 10 uM; format: functional
Oryctolagus cuniculus [14] = species on record: Oryctolagus cuniculus; experiment: Antagonist activity at muscarinic M1 receptor in New Zealand White rabbit vas deferens assessed as effect on muscle contraction up to 30 uM; format: functional, tissue-based
Cavia porcellus [15] = species on record: Cavia porcellus; experiment: Intrinsic activity at muscarinic M4 receptor in guinea pig lung assessed as inhibition of electrically-stimulated muscle contraction relative to bathanecol
Method in brief: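 Male guinea pig peripheral lung strips (15 × 2 × 2 mm) from lower lobe, 0.3 g resting tension, 37 °C, Krebs-Henseleit with carbogen; 45 min equilibration, isometric contractions. Cumulative agonist concentration-response curves; pD2 by linear regression; intrinsic activity relative to bethanechol maximum; means ± SEM of four to six experiments.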

Oryctolagus cuniculus [16] = species on record: Oryctolagus cuniculus; conditions: New Zealand White, Vas deferens
Oryctolagus cuniculus [17] = species on record: Oryctolagus cuniculus; experiment: Intrinsic activity at muscarinic M1 receptor in New Zealand White rabbit vas deferens assessed as inhibition of electrically-stimulated muscle contraction relative to McN-A-343; format: tissue-based; method in brief: as §2
Cavia porcellus [18] = species on record: Cavia porcellus; experiment: Selectivity ratio of pD2 for guinea pig muscarinic M3 receptor to pD2 for guinea pig muscarinic M2 receptor
Cavia porcellus [19] = species on record: Cavia porcellus; experiment: Selectivity ratio of pD2 for guinea pig muscarinic M4 receptor to pD2 for guinea pig muscarinic M3 receptor

| Compound | pD2 [1] | pD2 [2] | pD2 [3] | pD2 [4] | Ki [5] [µM] | Ki [6] [µM] | Ki [7] [µM] | Ki [8] [µM] | Ki [9] [µM] | pD2 (Oryctolagus cuniculus [10]) | Intrinsic activity [11] | Intrinsic activity (Cavia porcellus [12]) | pKb (Cavia porcellus [13]) | pKb (Oryctolagus cuniculus [14]) | Intrinsic activity (Cavia porcellus [15]) | pKb (Oryctolagus cuniculus [16]) | Intrinsic activity (Oryctolagus cuniculus [17]) | Selectivity ratio (Cavia porcellus [18]) | Selectivity ratio (Cavia porcellus [19]) |
| --- | --- | --- | --- | --- | --- | --- | --- | --- | --- | --- | --- | --- | --- | --- | --- | --- | --- | --- | --- |
| C[N+](C)(C)CC#CCOC(=O)Nc1cccc(Cl)c1.[Cl-] | 6.4 |  |  |  |  |  |  |  |  |  |  |  |  |  |  |  |  |  |  |
| CC(C[N+](C)(C)C)OC(N)=O.[Cl-] (stereo not drawn) [BETHANECHOL CHLORIDE] |  | 5.88 | 6.16 | 5.01 |  |  |  |  |  |  |  |  |  |  |  |  |  |  |  |
| CC1(C)OC[C@@H](C[N+](C)(C)C)OC1(C)C.[I-] |  | 5.12 | 5.09 |  | > 100 | 46.8 | 40.7 | 53.7 | 66.1 | inactive | 0.93 | 0.71 | inactive | inactive |  |  |  |  |  |
| C[C@@H]1OC[C@@H](C[N+](C)(C)C)OC1(C)C.[I-] (relative stereo) |  | 4.99 | 5.7 |  | 38 | 33.9 | 10.5 | 30.2 | 16.6 |  | 0.66 | 0.46 | inactive |  |  |  |  |  |  |
| C[C@@H]1CO[C@H](C[N+](C)(C)C)CO1.[I-] (relative stereo) |  |  |  |  | > 100 | 11.2 | 66.1 | 93.3 | 93.3 | inactive | 1 | 1 |  |  | 0.55 | inactive |  |  |  |
| C[C@@H]1OC[C@@H](C[N+](C)(C)C)O[C@@H]1C.[I-] (relative stereo) |  | 5.04 | 4.91 |  | > 100 | 89.1 | > 100 | > 100 | > 100 | inactive | 0.85 | 0.27 | inactive | inactive |  |  |  |  |  |
| C[C@H]1COC[C@@H](C[N+](C)(C)C)O1.[I-] (relative stereo) | 5.65 |  | 7.34 |  |  | 1.58 |  | 11.5 | 7.76 |  |  | 1 |  |  |  |  | 1 |  |  |
| C[C@@H]1COC[C@@H](C[N+](C)(C)C)O1.[I-] | 5.08 |  | 6.02 |  |  | 4.9 |  | 87.1 | 67.6 |  |  | 1 |  |  | 1 |  | 1 |  |  |
| C[C@H]1CO[C@H](C[N+](C)(C)C)CO1.[I-] (relative stereo) |  |  |  | 5.08 | > 100 | 17.4 | 44.7 | > 100 | 63.1 | inactive | 1 | 0.95 |  |  | 0.57 | inactive |  |  |  |
| C[C@@H]1O[C@H](C[N+](C)(C)C)CO[C@@H]1C.[I-] (relative stereo) |  | 5.18 | 5.27 | 5 | > 100 | 20 | > 100 | > 100 | 97.7 |  | 1 | 0.91 |  |  | 0.5 |  |  |  |  |
| C[C@H]1OC[C@@H](C[N+](C)(C)C)O[C@@H]1C.[I-] (relative stereo) |  | 5.01 | 6.7 | 4.59 | > 100 | 16.6 | > 100 | > 100 | > 100 |  | 1.18 | 0.89 |  |  | 0.65 |  |  | 49 | 141 |

Reference: ChEMBL document CHEMBL1153096, “Properly substituted 1,4-dioxane nucleus favours the selective M3 muscarinic receptor activation” (Bioorg Med Chem, 2009)
